KCNQ1 pot – potentiators or activators of human KCNQ1 potassium channel; P51787; CHO-K1 KCNQ1, thallium flux FluxOR fluorescence; active compounds read high; B-score at 10 µM; 0.35% of 310,000 active;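 active = fluorescence ratio B-score, a plate-corrected score, at least three library SD, with initial intensity B-score within 5 SD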
Target sequence (P51787 whole entry, looked up): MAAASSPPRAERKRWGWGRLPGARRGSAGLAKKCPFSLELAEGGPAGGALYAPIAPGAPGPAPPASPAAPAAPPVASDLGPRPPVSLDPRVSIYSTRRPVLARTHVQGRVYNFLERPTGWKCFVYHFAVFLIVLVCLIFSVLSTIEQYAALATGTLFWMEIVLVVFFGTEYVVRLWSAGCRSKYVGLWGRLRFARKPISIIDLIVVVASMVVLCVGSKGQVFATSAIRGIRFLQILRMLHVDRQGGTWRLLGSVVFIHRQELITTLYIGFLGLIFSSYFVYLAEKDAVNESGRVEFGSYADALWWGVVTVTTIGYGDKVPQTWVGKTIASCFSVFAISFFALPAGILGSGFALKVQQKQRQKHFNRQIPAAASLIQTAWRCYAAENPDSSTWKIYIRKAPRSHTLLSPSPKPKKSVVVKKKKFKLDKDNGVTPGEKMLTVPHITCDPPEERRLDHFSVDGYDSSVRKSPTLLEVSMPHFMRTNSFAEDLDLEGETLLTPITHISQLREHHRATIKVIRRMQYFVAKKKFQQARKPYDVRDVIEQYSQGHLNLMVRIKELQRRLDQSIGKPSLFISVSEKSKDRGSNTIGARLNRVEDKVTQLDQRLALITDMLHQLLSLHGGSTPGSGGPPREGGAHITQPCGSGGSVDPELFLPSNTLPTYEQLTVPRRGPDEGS
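Assay system: CHO-K1 cells stably expressing KCNQ1. Medium: assay buffer for compound exposure, DMSO matched across wells. Timing: 37 °C overnight plating, 90-min dark dye load, 20-min compound pretreatment. Signal: kinetic FluxOR fluorescence, 10 s baseline plus 110 s post-stimulus.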
KCNK3 inh – human KCNK3 channel inhibition, primary screen. O14649. CHO-KCNK3 thallium flux, FluxOR fluorescence; active compounds read low. B-score at 10 µM. 0.84% of 340,000 active. AID 602410;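 active = B-score under library mean minus 4 SD, starting fluorescence ratio at most library mean plus 5 SD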;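 note: more negative B-score means stronger inhibition of thallium flux through KCNK3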
hERG rescue – shields human hERG channel from block by proarrhythmic agents; Q12809; CHO-hERG, FluxOR thallium flux, dofetilide IC70 present; activation (rescue from dofetilide block), less the hit threshold, % at 10 µM; 0.51% of 310,000 active;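 active = activation above the mean of controls blocked by dofetilide plus 5 SD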;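 note: thallium influx through hERG after potassium depolarization seen as dye fluorescence rise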
PHOSPHO1 inh – PHOSPHO1 (human) inhibition; recombinant PHOSPHO1, absorbance phosphatase assay; inhibition, % at 13.3 µM; 1.1% of 290,000 active; Q8TCT1; in the data active = inhibition above about 60%
KCNK9 inh – inhibitors of human KCNK9 two-pore domain potassium channel; Q9NPC2; HEK293 KCNK9, FluxOR thallium flux fluorescence; active compounds read low; B-score at 10 µM; 1.2% of 310,000 active; AID 488922;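 active = ratio B-score over 3 SD below the library mean, with starting fluorescence within 5 SD of its mean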;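 note: negative B-score means less thallium flux so channel inhibition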
KCNQ1 block – inhibitors of human KCNQ1 potassium channel; P51787; CHO-K1 KCNQ1, FluxOR thallium flux fluorescence; active compounds read high; B-score at 10 µM; 1.3% of 310,000 active;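 active = compounds whose thallium flux B-score, printed positive for inhibition, exceeds three library SD while starting fluorescence stays within three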;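 note: channel opened by potassium depolarization with thallium stimulus after 20 min compound exposure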
Hits are given with their value; n = inactive; x = no result shown. Rows were chosen to be rich in hits. Some 4% of all compounds tested hit in one or more screens of this group.

SMILES | KCNQ1 pot | KCNK3 inh | hERG rescue | PHOSPHO1 inh | KCNK9 inh | KCNQ1 block
COC(=O)C1=C(C(=O)OC)[C@@H]2N(C)c3ccccc3[C@@]23C[C@@H](C(=O)OC)N(C(=O)c2ccc(Br)cc2)C3=N1 | 30 | n | n | n | n | n
C/C(=N\NC(=O)c1ccccc1O)c1ccc(Br)s1 | n | n | 5.4 | n | n | n
Cc1ccccc1Cn1c(O)c(N=NC(=S)Nc2ccccc2F)c2ccccc21 | n | n | 35.6 | n | n | n
CCn1c(=O)c(C(=O)Nc2ccc(C)cc2C)c(O)c2ccccc21 | n | n | n | n | n | n
COc1ccc(Nc2ncnc3c2c(C)c(C)n3CCO)cc1 | n | n | n | n | n | n
CCOC(=O)CSc1nnc(Cc2ccc(OC)cc2)n1-c1ccccc1 | n | n | n | 79 | n | n
Cc1ccc(/C=C/C(=O)c2ccccc(=O)c2O)c(C)c1 | 19 | n | 25.6 | n | n | n
COc1cc(NC(=O)c2ccccc2F)c(OC)cc1NC(=O)CN1CCOCC1 | n | n | 4.7 | n | n | n
COc1ccccc1NC(=S)NCCc1ccc(OC)c(OC)c1 | n | n | n | n | n | n
CCOC(=O)/C(=C/c1ccc(OC(F)F)cc1)C1=Nn2c(nnc2-c2ccc(Cl)cc2)SC1 | x | n | x | x | x | x
O=[N+]([O-])c1ccc(N(c2ccccc2)c2ccccc2)cc1 | n | n | n | n | n | 9
Cc1ccc(N(CC(=O)NC2CCCCC2C)S(=O)(=O)c2c(C)nn(C)c2C)cc1 (centres undefined) | n | n | n | n | n | n
COc1ccc(CN2C(=O)c3ccccc3C(/C=N/OCc3ccc(Cl)cc3)C2=O)cc1 (centres undefined) | n | n | n | n | n | 7
O=C(CNC(=S)N(Cc1ccccc1Cl)C1CCCC1)NCCCN1CCOCC1 | n | n | n | n | n | n
CCCSc1nc(C)cc(C)c1S(=O)(=O)c1ccccc1C | n | n | n | n | -7.5 | n
CC(=O)Cc1nsc(NC(=O)c2cccs2)n1 | n | n | 12 | n | n | n
CC1CN(C(=O)CCC(=O)NCCCN2CCN(Cc3ccccc3)CC2)c2cc(Cl)ccc2O1 (centres undefined) | n | n | n | n | n | n
O=C(O)c1ccccc1C(=O)Nc1ccc(Oc2cccc(C(F)(F)F)c2)nc1 | n | n | n | n | n | n
Nc1ccc(Oc2ccc3nc(-c4ccccc4)c(-c4ccccc4)nc3c2)cc1 | n | n | n | n | n | n
COC(=O)c1ccc(NC(=O)CN2CCOCC2)cc1 | n | n | n | 74 | n | n
COc1ccc(-c2[nH]ncc2CN(C)CCc2c(C)n[nH]c2C)c(F)c1 | n | n | n | 67 | n | n
O=C(/C=C/c1ccccc1Cl)NNC(=O)c1ccncc1 | x | n | x | x | x | x
CS(=O)(=O)N1CCN=C1SCc1ccc([N+](=O)[O-])cc1 | n | n | n | n | n | n
COC(=O)c1cc(=O)nc2sc(-c3ccc(F)cc3)nn12 | n | n | n | 95 | n | n
Cc1cc(-c2nnc(-c3cccc(C(F)(F)F)c3)o2)no1 | n | n | n | n | n | n
SMILES | KCNQ1 pot | KCNK3 inh | hERG rescue | PHOSPHO1 inh | KCNK9 inh | KCNQ1 block
O=C1NC2(CCCC2)C(=O)N1CCS(=O)(=O)Oc1ccccc1 | n | n | n | 65 | n | n
O=C(NC(Cc1c[nH]c2ccccc12)C(=O)N/N=C/c1cccc2ccccc12)c1cccs1 (centres undefined) | n | n | n | n | n | 6
O=S1(=O)CCN(Cc2ccccc2C(F)(F)F)CC1 | n | n | n | n | n | n
CCN(C(=O)Cn1cc(C(=O)C(=O)N2CCOCC2)c2ccccc21)c1ccccc1 | n | n | n | 72.8 | n | n
O=C(NCCO)Nc1ccc(Cl)cc1 | n | n | n | 69 | n | n
CCN1CCN(S(=O)(=O)c2cccc3nsnc23)CC1 | n | n | n | n | n | n
CCN(CC)C(=O)[C@H]1C[C@H](CC(=O)NC(C)(C)C)C(=O)N2CCc3c([nH]c4cc(-c5ccco5)ccc34)[C@]12C | x | n | x | x | x | x
CCOc1cccc(C(=O)Nc2ccc3oc(Cc4ccc(Cl)cc4)nc3c2)c1 | n | n | n | n | n | 6
CC(CC(=O)Nc1ccc(F)c([N+](=O)[O-])c1)c1ccccc1 (centres undefined) | n | n | n | n | n | 6
Cc1cc(C)nc(NCCC(=O)O)n1 | n | n | n | n | n | n
Cc1ccc(S(=O)(=O)NCc2ccccc2)cc1C(=O)N(C)CC(=O)Nc1c(Cl)cccc1Cl | n | n | n | x | n | n
CS(=O)(=O)N(Cc1ccccc1)c1ccc(C(=O)Nc2ccc(C(N)=O)cc2)cc1 | n | n | 46 | n | n | n
CCc1ccc2[nH]c(O)c(N=Nc3nc(-c4ccccc4)cs3)c2c1 | 10 | n | 7.2 | n | n | n
C=CCn1c(C)cc(C(=O)CSc2n[nH]c(N)n2)c1C | n | n | n | 62 | n | n
Cc1noc(C)c1S(=O)(=O)Nc1ccccc1Cl | n | n | n | n | n | n
COCC(C)NC(C(=O)Nc1ccc(Cl)c([N+](=O)[O-])c1)c1ccccc1 (centres undefined) | n | n | n | n | n | n
O=S(=O)(c1ccccc1)c1cnc(-c2ccccc2)nc1N1CCCC1 | n | n | n | n | n | n
Cc1cc(NC(=O)CSc2nc(-c3ccccc3Cl)nc3c2c(=O)n(C)c(=O)n3C)no1 | n | n | 5.4 | n | n | n
O=C(O)CCC(=O)Nc1cccc(-c2csc(-c3ccccc3)n2)c1 | n | n | n | n | n | n
Cc1cc(-n2c(C)cc(C(=O)CSc3ncnc4ccccc34)c2C)no1 | n | n | n | 84 | n | 6
COc1cccc(N=C2NC(=O)/C(=C/c3cc([N+](=O)[O-])ccc3O)S2)c1 | n | n | n | n | n | 7
CCCCN1C(=S)NC[C@@H]1c1ccccc1 | n | n | n | n | n | n
COc1ccc(N2CCN(CC(=O)Nc3ccc(SC(F)F)cc3)CC2)cc1 | n | n | n | n | n | n
CC(=O)C1=C(C)NC(SCC(=O)c2ccc(C)cc2)=C(C#N)C1c1ccco1 (centres undefined) | n | x | n | n | n | 6
COc1ccc(Cl)cc1S(=O)(=O)N(C)CC(=O)N1CCCC1 | n | n | n | n | n | n
SMILES | KCNQ1 pot | KCNK3 inh | hERG rescue | PHOSPHO1 inh | KCNK9 inh | KCNQ1 block
CCCCn1c(-c2ccccc2C)nc2cc3[nH]c(=O)c(C(C)C)nc3cc21 | n | n | n | n | -8.1 | n
CCN(Cc1ccc2c(c1)OCCO2)C(=O)CN1C(=O)NC2(CCCCC2)C1=O | x | n | x | x | x | x
Fc1ccc(-n2[nH]nnc2=S)cc1N1CCCC1 | n | n | n | 77.7 | n | n
Cc1c(Cc2ccc3c(c2)OCO3)sc(NC(=O)C(C)(C)C)c1C#N | n | n | n | n | -7.6 | n
CC1CCc2cc(F)ccc2N1C(=O)c1cc2nc(-c3ccco3)cc(C(F)(F)F)n2n1 (centres undefined) | n | n | n | n | n | n
O=C(NCCN1CCOCC1)c1cccc(S(=O)(=O)N2CCCCCC2)c1 | n | n | 7.2 | n | n | n
O=C(CSCc1cnn(-c2ccccc2)c1-n1cccc1)NCc1cccnc1 | n | n | 9.2 | n | n | n
O=C(NNc1cccc(Cl)n1)c1c(Cl)cccc1Cl | n | n | n | n | n | n
Cc1ccc(S(=O)(=O)Nc2ccccc2-c2ccccc2NS(=O)(=O)c2ccc(C)cc2)cc1 | n | n | n | n | n | 7
COCCn1c(=S)[nH]c2ccc(N(C)C)cc2c1=O | n | n | n | 98 | n | n
CCN(Cc1ccc(OC)c(F)c1)C(=O)CCl | n | n | n | n | n | n
O=C(NCCc1ccccc1)c1ccc2c(c1)OCCCO2 | n | n | n | n | n | n

Source: PubChem
